Converted amounts (≈) assume the structure as drawn. The source made the active and inactive calls. No cut-off for these calls is given here.
Assays:
Enterococcus faecium [1] = assay: Antifolate activity against Streptococcus faecium ATCC 8043 assessed as growth inhibition; assay type: functional, organism-based; conditions: for IC50: read-out: I50
Lacticaseibacillus casei [2] = assay: Antifolate activity against Lactobacillus casei ATCC 7469 assessed as growth inhibition; assay type: functional, organism-based
[3] = biological target: Dihydrofolate reductase (Lactobacillus casei) (UniProt P00381); assay: Activity of Lactobacillus casei DHFR; conditions: Lacticaseibacillus casei
Sequence of Dihydrofolate reductase (Lactobacillus casei) (P00381 whole entry): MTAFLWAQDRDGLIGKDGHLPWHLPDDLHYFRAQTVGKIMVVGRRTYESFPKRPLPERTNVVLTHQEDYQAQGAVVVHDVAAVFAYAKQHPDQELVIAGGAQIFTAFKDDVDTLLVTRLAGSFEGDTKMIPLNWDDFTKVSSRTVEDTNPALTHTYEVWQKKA
Procedure, shortened: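 The 7,8-dihydro form of the test folate analogue replaced the natural substrate in the previously described L. casei DHFR assay medium.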

Enterococcus faecium [4] = assay: Antifolate activity against Streptococcus faecium ATCC 8043 assessed as growth inhibition at 1.6 ug/ml; assay type: functional, organism-based
Procedure, shortened: (§1)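 Bacterial growth was run in each organism's own assay medium by earlier-reported methods, with test agent at 1.6 μg/mL.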

Lacticaseibacillus casei [5] = assay: Antifolate activity against Lactobacillus casei ATCC 7469 assessed as growth inhibition at 1.6 ug/ml; assay type: functional, organism-based; procedure, shortened: as §1
[6] = biological target: Dihydrofolate reductase (Lactobacillus casei) (UniProt P00381); assay: Inhibition of Lactobacillus casei DHFR; conditions: Lacticaseibacillus casei
[7] = biological target: T1, Thymidylate synthase (Lactobacillus casei) (UniProt P00469); assay: Inhibition of Lactobacillus casei thymidylate synthase; conditions: Lacticaseibacillus casei
T1 sequence (whole entry): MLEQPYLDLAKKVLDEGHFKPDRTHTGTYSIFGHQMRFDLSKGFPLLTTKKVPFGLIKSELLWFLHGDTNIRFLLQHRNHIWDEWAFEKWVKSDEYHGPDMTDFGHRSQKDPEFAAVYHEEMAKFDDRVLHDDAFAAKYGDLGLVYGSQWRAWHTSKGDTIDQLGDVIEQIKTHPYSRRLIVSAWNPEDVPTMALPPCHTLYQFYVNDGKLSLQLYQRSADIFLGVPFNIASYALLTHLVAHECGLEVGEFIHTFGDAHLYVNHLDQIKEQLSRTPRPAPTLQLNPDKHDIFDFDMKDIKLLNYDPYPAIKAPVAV

For `Nc1nc(=O)c2nc(CSc3ccc(C(=O)N[C@@H](CCC(=O)O)C(=O)O)cc3)cnc2[nH]1`, the “growth inhibition (GI)” value (Enterococcus faecium [1]) was “Active” and the “growth inhibition (GI)” value (Lacticaseibacillus casei [2]) was “Active”.

In the case of `COC(=O)c1ccc(SCCc2cnc3nc(N)[nH]c(=O)c3n2)cc1`, the “growth inhibition (GI)” value (Enterococcus faecium [1]) is reported as “inactive” and the “growth inhibition (GI)” value (Lacticaseibacillus casei [2]) is reported as “inactive”.

With `Nc1nc(=O)c2nc(COc3ccc(C(=O)N[C@@H](CCC(=O)O)C(=O)O)cc3)cnc2[nH]1` the “growth inhibition (GI)” value (Enterococcus faecium [1]) was “Active” and the “growth inhibition (GI)” value (Lacticaseibacillus casei [2]) was “Active”.

With `Nc1nc(=O)c2c([nH]1)NCC(CCSc1ccc(C(=O)N[C@@H](CCC(=O)O)C(=O)O)cc1)N2` (some centres not stated) the IC50 (Enterococcus faecium [1]) was 1.2 ng/mL (≈ 2.52 nM) and the I50 (Lacticaseibacillus casei [2]) was 8 ×10⁻⁷ g/ml.

For `Nc1nc(=O)c2c([nH]1)NCC(CCSc1ccc(C(=O)N[C@@H](CCC(=O)O)C(=O)O)cc1)=N2`, the Activity [3] was “Active”.

`Nc1nc2ncc(CCSc3ccc(C(=O)O)cc3)nc2c(=O)[nH]1` was tested, and the “growth inhibition (GI)” value (Enterococcus faecium [1]) was “inactive” and the “growth inhibition (GI)” value (Lacticaseibacillus casei [2]) was “inactive”.

In the case of `Nc1nc(O)c2nc(CCSc3ccc(C(=O)N[C@@H](CCC(=O)O)C(=O)O)cc3)cnc2n1`, the “growth inhibition (GI)” value (Enterococcus faecium [4]) is reported as “inactive”, the “growth inhibition (GI)” value (Lacticaseibacillus casei [5]) is reported as “inactive” and the Activity [3] is reported as “inactive”. For the same compound, the inhibition [6] was “inactive” and the inhibition [7] was “inactive”.

In the case of `Nc1nc(=O)c2c([nH]1)NCC(CCNc1ccc(C(=O)N[C@@H](CCC(=O)O)C(=O)O)cc1)N2` (some centres not stated), the IC50 (Enterococcus faecium [1]) is reported as 0.7 ng/mL (≈ 1.52 nM).
